Our source for the Ki, IC50 and Activity values is ChEMBL document CHEMBL1139231 (J Med Chem, 2007).

Experiment [1] concerns the target T1, Sodium-dependent dopamine transporter (Homo sapiens, UniProt Q01959). The experiment can be described thus: Displacement of [125I]RTI-55 from human DAT expressing HEK293 cells. It counts as cell-based.
Experiment [2] has as its target T2, Sodium-dependent serotonin transporter (Homo sapiens, UniProt P31645). Kind of experiment: Displacement of [125I]RTI-55 from human SERT expressing HEK293 cells. Type of experiment: cell-based. An outline of the steps:
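Membranes from HEK293 cells stably expressing human DAT or SERT (lysed in hypotonic HEPES/EDTA, pelleted, resuspended in 0.32 M sucrose) preincubated with drug 10 min at rt, then [125I]RTI-55 added; 90 min rt in dark; filtration, scintillation counting. Krebs-HEPES buffer pH 7.4. Nonspecific: 5 µM mazindol (DAT) or 5 µM imipramine (SERT). Duplicate points, ≥3 experiments.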

For experiment [3], the target named is T1, Sodium-dependent dopamine transporter. The experiment can be described thus: Inhibition of [3H]DA uptake at human DAT expressing HEK293 cells. It counts as cell-based. In outline: (§1)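 Intact HEK293 cells stably expressing human SERT or DAT, scraped and triturated, preincubated with drug 10 min at 25 °C in Krebs-HEPES pH 7.4; [3H]5-HT or [3H]DA (20 nM final) added for 10 min; filtration, scintillation counting. Nonspecific: 5 µM imipramine (SERT) or 5 µM mazindol (DAT). Triplicate points, ≥3 experiments.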

For experiment [4], the target named is T2, Sodium-dependent serotonin transporter. Kind of experiment: Inhibition of [3H]5-HT uptake into human SERT expressing HEK293 cells. It counts as cell-based. In outline: as §1
The target of experiment [5] is T3, Sodium-dependent noradrenaline transporter (Homo sapiens, UniProt P23975). Kind of experiment: Displacement of [125I]RTI-55 from human NET expressing HEK293 cells. It counts as cell-based.
Experiment [6] deals with T3, Sodium-dependent noradrenaline transporter. Kind of experiment: Inhibition of [3H]NE uptake into human NET expressing HEK293 cells. Type of experiment: cell-based.
The next experiment concerns Mus musculus. The experiment can be described thus: Effect on locomotor activity in Swiss-Webster mouse at 30 mg/kg. It counts as functional, organism-based. Set-up: dose 30 mg/kg. An outline of the steps:
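Nonhabituated male Swiss-Webster mice (Hsd:ND4, 2-3 months), groups of eight, dosed ip (vehicle deionized water) immediately before testing; horizontal photobeam interruptions counted per 10 min over 8 h, one mouse per chamber, starting 2 h after lights on; compared with vehicle, p < 0.05.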

Active and inactive are the calls of the source. No cut-off for these calls is given here.

T2 sequence (P31645 whole entry): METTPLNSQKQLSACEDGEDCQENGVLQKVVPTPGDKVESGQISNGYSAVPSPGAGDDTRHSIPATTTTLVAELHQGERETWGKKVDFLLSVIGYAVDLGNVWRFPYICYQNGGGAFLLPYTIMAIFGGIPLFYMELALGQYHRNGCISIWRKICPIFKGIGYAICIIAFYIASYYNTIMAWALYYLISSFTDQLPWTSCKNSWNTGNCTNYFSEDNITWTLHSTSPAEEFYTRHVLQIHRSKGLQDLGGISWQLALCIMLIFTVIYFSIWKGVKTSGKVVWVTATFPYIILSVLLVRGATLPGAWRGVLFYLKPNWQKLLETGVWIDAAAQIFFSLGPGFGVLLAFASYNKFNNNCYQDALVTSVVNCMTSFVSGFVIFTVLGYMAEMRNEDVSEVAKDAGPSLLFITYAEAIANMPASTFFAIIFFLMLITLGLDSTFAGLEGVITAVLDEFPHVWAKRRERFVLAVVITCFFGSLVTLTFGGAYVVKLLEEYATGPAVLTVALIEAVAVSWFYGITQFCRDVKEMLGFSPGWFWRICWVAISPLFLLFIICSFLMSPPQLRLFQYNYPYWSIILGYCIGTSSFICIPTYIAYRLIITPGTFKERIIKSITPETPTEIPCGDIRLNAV
T1 sequence (Q01959 whole entry): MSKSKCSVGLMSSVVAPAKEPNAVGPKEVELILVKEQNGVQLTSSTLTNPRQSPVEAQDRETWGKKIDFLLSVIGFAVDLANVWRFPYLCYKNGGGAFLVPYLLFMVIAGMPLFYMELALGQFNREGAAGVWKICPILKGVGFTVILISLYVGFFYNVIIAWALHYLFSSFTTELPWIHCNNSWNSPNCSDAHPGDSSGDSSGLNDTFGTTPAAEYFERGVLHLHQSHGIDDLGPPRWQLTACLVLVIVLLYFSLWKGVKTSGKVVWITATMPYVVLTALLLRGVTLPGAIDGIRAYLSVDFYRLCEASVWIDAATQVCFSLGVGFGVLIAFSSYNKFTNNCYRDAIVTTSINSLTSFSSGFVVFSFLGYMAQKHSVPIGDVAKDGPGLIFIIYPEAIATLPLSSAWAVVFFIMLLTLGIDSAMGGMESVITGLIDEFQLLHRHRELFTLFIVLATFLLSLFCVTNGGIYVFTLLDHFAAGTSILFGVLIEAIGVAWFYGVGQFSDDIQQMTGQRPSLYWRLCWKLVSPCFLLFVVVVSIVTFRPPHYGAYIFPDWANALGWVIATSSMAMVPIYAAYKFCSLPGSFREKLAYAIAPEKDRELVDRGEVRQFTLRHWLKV
T3 sequence (P23975 whole entry): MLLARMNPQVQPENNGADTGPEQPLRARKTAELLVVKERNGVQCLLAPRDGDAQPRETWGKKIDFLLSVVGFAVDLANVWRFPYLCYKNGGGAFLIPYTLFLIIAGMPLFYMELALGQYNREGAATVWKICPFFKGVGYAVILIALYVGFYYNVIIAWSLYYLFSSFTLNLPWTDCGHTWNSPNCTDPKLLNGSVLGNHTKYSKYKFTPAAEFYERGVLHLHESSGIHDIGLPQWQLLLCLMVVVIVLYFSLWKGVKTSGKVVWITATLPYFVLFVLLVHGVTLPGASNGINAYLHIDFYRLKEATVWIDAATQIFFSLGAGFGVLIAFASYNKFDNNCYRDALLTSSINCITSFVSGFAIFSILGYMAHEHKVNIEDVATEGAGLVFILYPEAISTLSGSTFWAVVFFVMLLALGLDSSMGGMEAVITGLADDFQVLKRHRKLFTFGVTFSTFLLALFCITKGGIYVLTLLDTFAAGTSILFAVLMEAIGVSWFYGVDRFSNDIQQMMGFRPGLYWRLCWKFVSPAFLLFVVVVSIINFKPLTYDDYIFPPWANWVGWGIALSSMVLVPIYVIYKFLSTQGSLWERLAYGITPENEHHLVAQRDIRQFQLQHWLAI

As for `CCCCCC(c1ccc(Cl)cc1)C1CCCCN1` (stereo in doubt; form 1), the inhibitory constant (Ki) in experiment [1] came to 23 nM; in experiment [2], 2.2 µM; in experiment [5], 0.16 µM. For the same compound, the IC50 in experiment [3] is 45 nM; in experiment [4], 1.5 µM; in experiment [6], 49 nM.
For `CCCCC(c1ccc(Cl)c(Cl)c1)C1CCCCN1` (stereo in doubt; form 1), the Ki in experiment [1] was determined as 2.3 nM; in experiment [2], 1.3 µM; in experiment [5], 0.012 µM. Also, the values for the 50% inhibitory concentration (IC50) in experiment [3], in experiment [4] and in experiment [6] were 5.7 nM, 1.4 µM and 27 nM, respectively.
Regarding `COC(=O)C(c1ccccc1)C1CCCCN1` (stereo not given) [METHYLPHENIDATE], the values for the IC50 in experiment [4] and in experiment [6] were 5.1 µM and 61 nM, respectively. The Ki in experiment [5] was found to be 0.66 µM.
For `Clc1ccc(C(CCCc2ccccc2)C2CCCCN2)cc1` (stereo in doubt; form 1), the Ki is 440 nM in experiment [1], 0.7 µM in experiment [2] and 0.49 µM in experiment [5]. For the same compound, the IC50 was found to be 290 nM in experiment [3], 1.6 µM in experiment [4] and 600 nM in experiment [6].
For the compound `CCCC(c1ccc(Cl)cc1)C1CCCCN1` (stereo not given), the Ki in experiment [1] came out at 11 nM; in experiment [2], 2.7 µM; in experiment [5], 0.2 µM. Moreover, the IC50 in experiment [3] was 7.4 nM; in experiment [4], 2.9 µM; in experiment [6], 50 nM.
For `CC(C)CC(c1ccc(C(C)C)cc1)C1CCCCN1` (stereo not given), in experiment [1], the Ki was more than 6500 nM. The IC50 in experiment [3] is more than 9100 nM; in experiment [6] it was more than 8700 nM.
For `CC(C)CC(c1cccc(Cl)c1)C1CCCCN1` (stereo in doubt; form 2), the Ki is 140 nM in experiment [1] and 0.34 µM in experiment [5]. In addition, the IC50 in experiment [3] amounted to 88 nM; in experiment [4] it was 0.87 µM; in experiment [6], 73 nM.
Turning to `CCCCCC(c1ccc(Cl)cc1)C1CCCCN1` (stereo in doubt; form 2), the Ki was 870 nM in experiment [1], 3.6 µM in experiment [2] and 1.5 µM in experiment [5]. Besides, the IC50 stood at 650 nM in experiment [3], 1.7 µM in experiment [4] and 860 nM in experiment [6].
Consider `CCCC(c1ccc(Cl)c(Cl)c1)C1CCCCN1` (stereo in doubt; form 1), for which the Ki in experiment [1] worked out at 0.97 nM; in experiment [2], 1.8 µM; in experiment [5], 0.0039 µM. The IC50 amounted to 4.5 nM in experiment [3], 0.56 µM in experiment [4] and 8.1 nM in experiment [6].
As to `Clc1ccc(C(CCc2ccccc2)C2CCCCN2)cc1` (stereo not given), the Ki in experiment [2] is 1.8 µM. Also, inhibition in experiment [4] was half-maximal at 0.21 µM (IC50).
For the compound `COc1ccc(C(CC(C)C)C2CCCCN2)cc1` (stereo in doubt; form 1), the inhibitory constant (Ki) is 52 nM in experiment [1], 2.8 µM in experiment [2] and 3.1 µM in experiment [5]. Moreover, the IC50 in experiment [3] was determined as 25 nM; in experiment [4], 3.5 µM; in experiment [6] it was 410 nM.
As to `CC(C)CC(c1ccc(Cl)cc1)C1CCCCN1` (stereo in doubt; form 1), the result in the experiment on Mus musculus was Active.
Take `CCCC(c1ccc(Cl)c(Cl)c1)C1CCCCN1` (stereo in doubt; form 2): the Ki in experiment [1] came to 43 nM; in experiment [2], 0.45 µM; in experiment [5] it was 0.03 µM. Also, the IC50 in experiment [3] turned out to be 88 nM; in experiment [4], 0.18 µM; in experiment [6], 47 nM.
In the case of `COC(=O)C(c1ccc(Cl)cc1)C1CCCCN1` (stereo in doubt; form 2), the IC50 in experiment [4] is more than 10000 µM. The same compound came in with a Ki in experiment [5] of more than 6.1 µM.
Take `COc1cccc(C(CC(C)C)C2CCCCN2)c1` (stereo in doubt; form 1): the Ki in experiment [1] stood at 22 nM; in experiment [2], 4.2 µM; in experiment [5], 3.8 µM. Further, the IC50 in experiment [3] was 35 nM; in experiment [4] it was 2.7 µM; in experiment [6], 330 nM.
On to `CC(C)C(c1ccc(Cl)cc1)C1CCCCN1` (stereo not given), for which the Ki in experiment [2] and in experiment [5] was more than 10000 µM throughout.
With `Clc1ccc(C(CCCc2ccccc2)C2CCCCN2)cc1` (stereo in doubt; form 2), the Ki in experiment [1] was found to be 2900 nM; in experiment [2] it was 1.5 µM; in experiment [5], 1.5 µM. Moreover, the IC50 in experiment [3] was 1400 nM; in experiment [4], 1.2 µM; in experiment [6] it was 1700 nM.
With `CC(C)CC(c1cccc(Cl)c1)C1CCCCN1` (stereo in doubt; form 1), the Ki stood at 3.7 nM in experiment [1] and 0.023 µM in experiment [5]. Besides, the figures for the IC50 in experiment [3], in experiment [4] and in experiment [6] were 2.8 nM, 2.1 µM and 14 nM, respectively.
Turning to `CC(C)(C)CC(c1ccc(Cl)cc1)C1CCCCN1` (stereo not given), the IC50 in experiment [4] was more than 8.3 µM. In experiment [5], the Ki is more than 5.5 µM.
`COC(=O)C(c1ccc(Cl)cc1)C1CCCCN1` (stereo in doubt; form 1) displayed an IC50 in experiment [4] of more than 9.8 µM.
As for `CC(C)CC(c1ccc(Cl)c(Cl)c1)C1CCCCN1` (stereo in doubt; form 2), the results for the Ki in experiment [1], in experiment [2] and in experiment [5] were 31 nM, 0.45 µM and 0.12 µM, respectively. Also, the results for the IC50 in experiment [3], in experiment [4] and in experiment [6] were 13 nM, 0.29 µM and 19 nM, respectively.
In the case of `CC(C)CC(c1ccc(Cl)c(Cl)c1)C1CCCCN1` (stereo in doubt; form 1), the inhibitory constant (Ki) came to 1 nM in experiment [1], 1.6 µM in experiment [2] and 0.025 µM in experiment [5]. Also, the IC50 in experiment [3] was found to be 5.5 nM; in experiment [4], 1.1 µM; in experiment [6], 9 nM.
As for `CC(C)CCC(c1ccc(Cl)cc1)C1CCCCN1` (stereo in doubt; form 1), the Ki in experiment [1] stood at 3.6 nM; in experiment [2], 5 µM; in experiment [5] it was 0.83 µM. In addition, the IC50 in experiment [3] was 14 nM; in experiment [4] it was 7.3 µM; in experiment [6], 210 nM.
`CCC(CC)C(c1ccc(Cl)cc1)C1CCCCN1` (stereo in doubt; form 1): the Ki in experiment [1] is 400 nM; in experiment [2] it was 3.9 µM; in experiment [5] it was 0.97 µM. Besides, the concentration for half-maximal inhibition (IC50) was 240 nM in experiment [3], more than 9.4 µM in experiment [4] and 330 nM in experiment [6].
Turning to `COc1ccc(C(CC(C)C)C2CCCCN2)cc1` (stereo in doubt; form 2), the values for the inhibitory constant (Ki) in experiment [1], in experiment [2] and in experiment [5] were 770 nM, 0.95 µM and 16 µM, respectively. The IC50 was determined as 400 nM in experiment [3], 1.2 µM in experiment [4] and 1600 nM in experiment [6].
In the case of `CC(c1ccc(Cl)cc1)C1CCCCN1` (stereo in doubt; form 2), the results for the Ki in experiment [1], in experiment [2] and in experiment [5] were more than 3900 nM, more than 9.1 µM and more than 6.3 µM, respectively. Further, the IC50 in experiment [3] turned out to be 1500 nM; in experiment [4] it was 4.7 µM; in experiment [6], 3200 nM.
For the compound `CC(C)CCC(c1ccc(Cl)cc1)C1CCCCN1` (stereo in doubt; form 2), the Ki in experiment [1] was 510 nM; in experiment [2], 6.7 µM; in experiment [5] it was 12 µM. Besides, the figures for the IC50 in experiment [3], in experiment [4] and in experiment [6] were 680 nM, more than 8.3 µM and 3000 nM, respectively.
On to `CCC(c1ccc(Cl)cc1)C1CCCCN1` (stereo not given), for which the Ki in experiment [1] was 1800 nM; in experiment [2] it was 4.2 µM; in experiment [5], more than 9.2 µM. In addition, the IC50 came out at 2800 nM in experiment [3], 4.1 µM in experiment [4] and 1300 nM in experiment [6].
Consider `CCCCC(c1ccc(Cl)c(Cl)c1)C1CCCCN1` (stereo in doubt; form 2), for which the Ki in experiment [1] worked out at 29 nM; in experiment [2] it was 1.1 µM; in experiment [5], 0.031 µM. Moreover, the IC50 in experiment [3] is 67 nM; in experiment [4], 0.55 µM; in experiment [6], 63 nM.
Turning to `CC(=O)C(c1ccccc1)C1CCCCN1` (stereo not given), the Ki in experiment [1] was determined as 370 nM; in experiment [2], 7.8 µM; in experiment [5], 2.7 µM. Also, the values for the IC50 in experiment [3], in experiment [4] and in experiment [6] were 190 nM, more than 9.7 µM and 220 nM, respectively.
Consider `CC(C)CC(c1ccc(Cl)cc1)C1CCCCN1` (stereo in doubt; form 2), for which the values for the inhibition constant Ki in experiment [1] and in experiment [5] were 170 nM and 4.5 µM, respectively. Also, the figures for the IC50 in experiment [3] and in experiment [6] were 380 nM and 750 nM, respectively.
Take `COc1cccc(C(CC(C)C)C2CCCCN2)c1` (stereo in doubt; form 2): the Ki in experiment [1] was determined as 950 nM; in experiment [2], 3.8 µM; in experiment [5] it was 12 µM. Moreover, the half-maximal inhibitory concentration (IC50) in experiment [3] was 140 nM; in experiment [4] it was 2.6 µM; in experiment [6], 1400 nM.
As for `CC(C)CC(c1ccc(Cl)c(Cl)c1)C1CCCCN1C` (stereo not given), in experiment [6], the IC50 was found to be 28 nM. This lies in the double-digit nanomolar range.
Still for that read-out and setting: the figure for `Clc1ccc(C(Cc2ccccc2)C2CCCCN2)cc1` (stereo not given) is more than 8800 nM.
For the compound `CCC(CC)C(c1ccc(Cl)cc1)C1CCCCN1` (stereo in doubt; form 2), the values for the Ki in experiment [1], in experiment [2] and in experiment [5] were more than 5700 nM, 4.8 µM and 4.3 µM, respectively. Besides, the figures for the IC50 in experiment [3], in experiment [4] and in experiment [6] were 1200 nM, more than 9.6 µM and 3800 nM, respectively.
With `CC(c1ccc(Cl)cc1)C1CCCCN1` (stereo in doubt; form 1), the Ki was found to be 180 nM in experiment [1], 4.9 µM in experiment [2] and 0.36 µM in experiment [5]. Also, the IC50 was 22 nM in experiment [3], 1.9 µM in experiment [4] and 35 nM in experiment [6].
